Calls of active or inactive are those of the source. No cut-off for these calls is given here.

One compound from ChEMBL document CHEMBL3044962, “Characterization of the antifungal activity on Botrytis cinerea of the natural diterpenoids kaurenoic acid and 3beta-hydroxy-kaurenoic acid” (2004) can be followed below.

In assay [1] the test system is Botrytis cinerea. Kind of assay: Antifungal activity against Botryotinia fuckeliana assessed as reduction in mycelial growth rate at 40 to 160 ug/ml up to 9 days (reference value: 1.82 cm/day). Format: functional.
The subject of assay [2] is Botrytis cinerea. Kind of assay: Antifungal activity against Botryotinia fuckeliana grown assessed as induction of production of laccase after 10 days relative to control. Format: functional. The method, boiled down:
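Mycelium pregrown 3 days at 22 °C in malt-yeast liquid, ground with glass beads and transferred to minimum medium with 1% pectin plus diterpenoid at 40 µg/mL. Culture filtrate taken at day 10. Laccase read with 0.1 mM syringaldazine in 50 mM sodium phosphate pH 6.0, 15 min at 22 °C, A530. 1 U = 0.1 absorbance increase per min. ≥5 experiments, ANOVA/LSD.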

The test system of assay [3] is Botrytis cinerea. Kind of assay: Antifungal activity against Botryotinia fuckeliana grown in malt-yeast extract medium assessed as inhibition of mycelial growth at 40 to 160 ug/ml. Format: functional. The method, boiled down:
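Strain G29 conidia at final 3 × 10^5 conidia/mL in malt-yeast extract medium or liquid minimum medium with 1% glucose. Diterpenoids added from methanol at final 40 µg/mL, methanol evaporated before inoculation. Grown in dark at 22 °C for 5 days. Mycelial wet weight gives % inhibition relative to methanol control. ≥5 independent experiments, mean ± SD.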

The subject of assay [4] is Botrytis cinerea. Kind of assay: Antifungal activity against Botryotinia fuckeliana inoculated in tomato leaf assessed as reduction in lesion area at 40 ug/ml after 4 days (Rvb =9.7 +/- 1.8 mm2 ). In kind it is functional.
In assay [5] the test system is Botrytis cinerea. Kind of assay: Antifungal activity against Botryotinia fuckeliana assessed as inhibition of mycelial growth at 40 to 160 ug/ml up to 7 days. Format: functional, organism-based.
Assay [6] has as its system Botrytis cinerea. Kind of assay: Antifungal activity against Botryotinia fuckeliana grown assessed as induction of production of p-nitrophenyl butyrate esterase after 20 days relative to control. Format: functional. The method, boiled down: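 Ground pregrown mycelium (3 days, malt-yeast, 22 °C) moved to minimum medium with 1% cutin or 1% pectin plus diterpenoid at 40 µg/mL, 22 °C. Filtrates sampled over 30 days. Esterase measured with 0.62 mM p-nitrophenylbutyrate in 100 mM sodium phosphate pH 8.0 with Triton X-100, 10 min at 22 °C, A405. 1 U releases 1 µmol p-nitrophenol/min.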

Assay [7] has as its system Botrytis cinerea. Kind of assay: Antifungal activity against Botryotinia fuckeliana grown assessed as membrane leakage measuring efflux of phosphorus at 100 ug/ml after 6 hr by ICP-OES analysis. In kind it is functional, organism-based. The method, boiled down: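 Pregrown mycelia held in 5 mM Tris-HCl pH 7.0 with diterpenoid at final 100 µg/mL (or methanol control) at 22 °C for 6 or 24 h. Phosphorus in the bathing medium measured by ICP-OES. Saponins (100 mg/mL in 10 mM sodium acetate pH 4.5, 6 h) served as positive control. ≥5 experiments, mean ± SD, ANOVA with LSD (P ≤ 0.05).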

Assay [8] has as its system Botrytis cinerea. Kind of assay: Antifungal activity against Botryotinia fuckeliana assessed as inhibition of mycelial growth at 40 to 160 ug/ml up to 6 days. In kind it is functional, organism-based.

Regarding `C=C1C[C@@]23CC[C@H]4[C@@](C)(CCC[C@@]4(C)C(=O)O)[C@@H]2CC[C@@H]1C3` [KAURENOIC ACID], the GI in the assay with Botrytis cinerea [1] turned out to be 1.49 cm/day. Also, the outcome in the assay on Botrytis cinerea [2] and with Botrytis cinerea [7] was Active. Also, the “growth inhibition (GI)” value with Botrytis cinerea [3] is “inactive”. Besides, the Activity in the assay on Botrytis cinerea [4] amounted to 7.5 mm2. For the same compound, the “growth inhibition (GI)” value in the assay on Botrytis cinerea [5] and in the assay on Botrytis cinerea [8] was “Active” each time. Also, the Ratio with Botrytis cinerea [6] was 2.
